Assay results: ChEMBL document CHEMBL1921679, “Synthesis and biological evaluation of novel pyrimidine derivatives as sub-micromolar affinity ligands of GalR2” (Bioorg Med Chem Lett, 2011); call rule not given here

Key:
[1] = target: T1, Galanin receptor type 2 (Homo sapiens) (UniProt O43603); experiment: Displacement of [125I]galanin from GalR2 at 1 uM by gamma counting
T1 sequence (whole entry): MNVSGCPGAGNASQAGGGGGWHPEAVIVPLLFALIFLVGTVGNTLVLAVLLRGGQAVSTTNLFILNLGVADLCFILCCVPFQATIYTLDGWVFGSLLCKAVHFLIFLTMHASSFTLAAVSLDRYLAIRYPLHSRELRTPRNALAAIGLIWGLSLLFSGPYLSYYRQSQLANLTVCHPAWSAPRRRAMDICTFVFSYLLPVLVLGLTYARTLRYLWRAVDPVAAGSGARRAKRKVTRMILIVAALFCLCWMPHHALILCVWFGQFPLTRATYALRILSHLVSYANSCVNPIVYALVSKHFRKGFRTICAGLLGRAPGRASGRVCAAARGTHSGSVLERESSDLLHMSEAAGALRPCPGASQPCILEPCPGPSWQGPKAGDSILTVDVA
How it was run: (§1)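 Single-point screen at 1 and 10 μM, in duplicate, with two screens per receptor. Final 125I porcine galanin was 0.1 nM (GalR1) or 0.15 nM (GalR2). Incubation 1 h, room temperature. Filtration through PEI-treated glass fibre, cold PBS/Triton washes, γ-counting.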

Galanin receptor type 2 [2] = target: T2, Galanin receptor type 2 (Homo sapiens, UniProt O43603); experiment: Displacement of [125I]galanin from GalR2 by gamma counting
T2 sequence (O43603 whole entry): T1 sequence (whole entry)
How it was run: (§2)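 Full-curve competition over 10 nM–100 μM, with a rat galanin control on every plate. Compounds were diluted in 20% DMSO. Membranes were GalR1 2.5 μg or GalR2 5 μg, with 125I porcine galanin at 0.1 nM (GalR1) or 0.15 nM (GalR2), 1 h at room temperature. Filtration, washing and γ-counting followed. IC50 came from a nonlinear one-site competition fit, reported only when the curve bottom fell below 35% of total binding.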

[3] = target: T1, Galanin receptor type 2 (Homo sapiens); experiment: Displacement of [125I]galanin from GalR2 at 10 uM by gamma counting; how it was run: as §1
Galanin receptor type 1 [4] = target: T3, Galanin receptor type 1 (Homo sapiens, UniProt P47211); experiment: Displacement of [125I]galanin from GalR1 at 100 uM by gamma counting
T3 sequence (P47211 whole entry): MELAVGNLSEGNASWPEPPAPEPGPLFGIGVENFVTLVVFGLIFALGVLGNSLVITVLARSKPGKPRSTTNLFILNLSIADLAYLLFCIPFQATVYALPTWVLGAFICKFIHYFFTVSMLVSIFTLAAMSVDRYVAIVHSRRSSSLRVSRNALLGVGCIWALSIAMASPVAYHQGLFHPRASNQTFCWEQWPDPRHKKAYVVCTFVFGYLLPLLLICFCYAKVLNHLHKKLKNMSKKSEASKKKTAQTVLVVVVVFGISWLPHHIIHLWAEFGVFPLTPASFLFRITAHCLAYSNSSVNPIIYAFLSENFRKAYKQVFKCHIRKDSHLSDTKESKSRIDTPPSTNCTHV

Galanin receptor type 1 [5] = target: T3, Galanin receptor type 1; experiment: Displacement of [125I]galanin from GalR1 by gamma counting; how it was run: as §2
Galanin receptor type 2 [6] = target: T2, Galanin receptor type 2; experiment: Displacement of [125I]galanin from GalR2 at 100 uM by gamma counting

| Structure (SMILES) | inhibition [1] | IC50 (Galanin receptor type 2 [2]) | inhibition [3] | IC50 (Galanin receptor type 1 [4]) | IC50 (Galanin receptor type 1 [5]) | IC50 (Galanin receptor type 2 [6]) |
| --- | --- | --- | --- | --- | --- | --- |
| COc1ccc(Nc2nc(Nc3cc(C)ccc3C)cc(N3CCCCC3)n2)cc1 | > 50% | 0.44 µM | > 50% | Not Active | – | – |
| CCN(CC)c1cc(Nc2ccc(OC)c(F)c2)nc(Nc2ccc(OC)cc2)n1 | > 50% | 2.85 µM | > 50% | Not Active | – | – |
| COc1ccc(Nc2cc(Nc3ccc(OC(F)(F)F)cc3)nc(NC3CCCCC3)n2)cc1 | > 50% | 1.06 µM | > 50% | – | 5.93 µM | – |
| COc1ccc(Nc2nc(Nc3ccc(OC)c(F)c3)cc(N3CCN(c4ccccc4)CC3)n2)cc1 | > 50% | 24.9 µM | > 50% | – | 6.82 µM | – |
| FC(F)Oc1ccc(Nc2cc(Nc3ccccc3)nc(N3CCCCC3)n2)cc1 | > 50% | 3.38 µM | > 50% | Not Active | – | – |
| COc1ccc(Nc2cc(Nc3ccc(OC)cc3)nc(N3CCCC3)n2)cc1 | > 50% | 8.04 µM | > 50% | Not Active | – | – |
| COc1ccc(Nc2nc(Nc3ccc(F)cc3C)cc(N3CCCCC3)n2)cc1 | > 50% | 0.98 µM | > 50% | Not Active | – | – |
| COc1ccc(Nc2nc(Nc3ccc(OC)c(F)c3)cc(N3CCCCC3)n2)cc1 | > 50% | 0.43 µM | > 50% | Not Active | – | – |
| COc1ccc(Nc2nc(NCc3cccc(C(F)(F)F)c3)cc(N3CCCCC3)n2)cc1 | > 50% | 1.93 µM | > 50% | Not Active | – | – |
| COc1ccc(Nc2nc(Nc3ccc(OC(F)(F)F)cc3)cc(N3CCCCC3)n2)cc1 | > 50% | 0.33 µM | > 50% | Not Active | – | – |
| COc1ccc(Nc2nc(Nc3ccc(OC)c(F)c3)cc(N3CCC(N4CCCCC4)CC3)n2)cc1 | – | – | – | – | 16 µM | Not Active |
| Cc1c(F)cccc1Nc1cc(N2CCCCC2)nc(N2CCCN(c3ncccc3C(F)(F)F)CC2)n1 | > 50% | 0.56 µM | > 50% | – | 1.3 µM | – |
| Cc1ccc(C)c(Nc2cc(Nc3ccccc3)nc(N3CCCCC3)n2)c1 | > 50% | 4.57 µM | > 50% | Not Active | – | – |
| COc1ccc(Nc2nc(Nc3ccc(OC)c(F)c3)cc(N3CCCC(C)C3)n2)cc1 (stereo not drawn) | > 50% | 1.34 µM | > 50% | – | 6.78 µM | – |
| Cc1ccc(C)c(Nc2cc(N3CCCCC3)nc(N3CCCN(c4ncccc4C(F)(F)F)CC3)n2)c1 | > 50% | 2.08 µM | > 50% | – | 3.9 µM | – |
| c1ccc(Nc2cc(NCc3ccc4c(c3)OCO4)nc(N3CCCCC3)n2)cc1 | > 50% | 3.69 µM | > 50% | Not Active | – | – |
| COc1ccc(Nc2nc(Nc3ccc(OC)c(F)c3)cc(N3CCCCCC3)n2)cc1 | > 50% | 0.77 µM | > 50% | – | 5.48 µM | – |
| COc1ccc(Nc2nc(Nc3ccc(OC)c(F)c3)cc(N3CCCN(C(=O)OC(C)(C)C)CC3)n2)cc1 | > 50% | 9.07 µM | > 50% | – | 2.82 µM | – |
| COc1ccc(Nc2nc(Nc3ccc(OC)c(F)c3)cc(N3CCC(C)CC3)n2)cc1 | – | – | – | Not Active | – | Not Active |
| COc1ccc(Nc2cc(Nc3cccc(OC)c3)nc(NC3CCCCC3)n2)cc1 | > 50% | 1.75 µM | > 50% | – | 5.62 µM | – |
| COc1ccc(Nc2nc(NCC3CCCCC3)cc(Nc3ccc(OC)c(F)c3)n2)cc1 | > 50% | – | > 50% | – | 3.84 µM | Not Active |
| COc1ccc(Nc2nc(Nc3ccc(OC(F)F)cc3)cc(N3CCCCC3)n2)cc1 | – | – | – | Not Active | – | Not Active |
| COc1ccc(Nc2cc(Nc3ccccc3)nc(N3CCCCC3)n2)cc1 | > 50% | 1.09 µM | > 50% | – | 8.59 µM | – |
| FC(F)(F)Oc1cccc(Nc2cc(Nc3ccccc3)nc(N3CCCCC3)n2)c1 | > 50% | 6.62 µM | > 50% | – | 34.9 µM | – |
| COc1ccc(Nc2cc(Nc3cccc(OC(F)F)c3)nc(NC3CCCCC3)n2)cc1 | > 50% | 0.77 µM | > 50% | – | 5.03 µM | – |
| COc1ccc(Nc2nc(Nc3ccc(OC)c(F)c3)cc(N3CCCC3)n2)cc1 | – | – | – | Not Active | – | Not Active |

The next lines start with the values.

| inhibition [1] | IC50 (Galanin receptor type 2 [2]) | inhibition [3] | IC50 (Galanin receptor type 1 [4]) | IC50 (Galanin receptor type 1 [5]) | IC50 (Galanin receptor type 2 [6]) | Structure (SMILES) |
| --- | --- | --- | --- | --- | --- | --- |
| – | – | – | – | 3.84 µM | Not Active | COc1ccc(Nc2nc(Nc3ccc(OC)c(F)c3)cc(N3CCN(c4ncccn4)CC3)n2)cc1 |
| > 50% | 4.18 µM | > 50% | Not Active | – | – | COc1ccc(Nc2nc(Nc3ccc(F)c(Cl)c3)cc(N3CCCCC3)n2)cc1 |
| > 50% | 12.5 µM | > 50% | – | 27.5 µM | – | COc1ccc(Nc2cc(Nc3ccc(OC(F)F)cc3)nc(NC3CCCCC3)n2)cc1 |
| > 50% | 0.54 µM | > 50% | Not Active | – | – | COc1ccc(Nc2nc(Nc3cccc(OC(F)F)c3)cc(N3CCCCC3)n2)cc1 |
| > 50% | 0.55 µM | > 50% | – | 6.82 µM | – | COc1ccc(Nc2cc(Nc3cccc(OC(F)(F)F)c3)nc(NC3CCCCC3)n2)cc1 |
| > 50% | 1.92 µM | > 50% | – | 3.35 µM | – | COc1ccc(Nc2cc(N3CCCCC3)nc(N3CCCN(c4ncccc4C(F)(F)F)CC3)n2)cc1 |
| – | – | – | Not Active | – | Not Active | COc1ccc(Nc2nc(Nc3ccc(OC)c(F)c3)cc(N3CCCCC3C)n2)cc1 (stereo not drawn) |
| > 50% | 2.03 µM | > 50% | – | 6.32 µM | – | COc1ccc(Nc2cc(N3CCCCC3)nc(N3CCCN(c4ncccc4C(F)(F)F)CC3)n2)cc1F |
| > 50% | 0.38 µM | > 50% | Not Active | – | – | COc1ccc(Nc2nc(Nc3cccc(OC(F)(F)F)c3)cc(N3CCCCC3)n2)cc1 |
| > 50% | 4.15 µM | > 50% | – | 6.9 µM | – | FC(F)Oc1cccc(Nc2cc(Nc3ccccc3)nc(N3CCCCC3)n2)c1 |
| > 50% | 3.4 µM | > 50% | – | 12.8 µM | – | COc1ccc(Nc2cc(N3CCN(c4ccccc4)CC3)nc(N3CCCC3)n2)cc1 |
| > 50% | 0.38 µM | > 50% | Not Active | – | – | COc1ccc(Nc2nc(Nc3cccc(F)c3C)cc(N3CCCCC3)n2)cc1 |
| > 50% | 0.78 µM | > 50% | Not Active | – | – | COc1ccc(Nc2nc(Nc3ccc(C(F)(F)F)cc3)cc(N3CCCCC3)n2)cc1 |
| > 50% | 0.93 µM | > 50% | – | 4.6 µM | – | COc1ccc(Nc2cc(Nc3cccc(OC)c3)nc(N3CCCC3)n2)cc1 |
| – | – | – | Not Active | – | Not Active | FC(F)(F)Oc1ccc(Nc2cc(Nc3ccccc3)nc(N3CCCCC3)n2)cc1 |
| > 50% | 8.65 µM | > 50% | – | 6.77 µM | – | COc1ccc(Nc2cc(Nc3ccccc3)nc(N3CCCCC3)n2)cc1F |
| > 50% | 1.18 µM | > 50% | Not Active | – | – | COc1ccc(Nc2nc(Nc3ccc(C)cc3C)cc(N3CCCCC3)n2)cc1 |
